According to ChEMBL document CHEMBL1955832, “Facile synthesis, characterization and pharmacological activities of 3,6-disubstituted 1,2,4-triazolo[3,4-b][1,3,4]thiadiazoles and 5,6-dihydro-3,6-disubstituted-1,2,4-triazolo[3,4-b][1,3,4]thiadiazoles” (2012):
Converted amounts (≈) assume the structure as drawn. The source made the active and inactive calls. The calls are words filed in the database; no cut-off is given here.

Tests used:
[1] = system: Rattus norvegicus; experiment: Antiinflammatory activity rat assessed as reduction of carrageenan-induced paw oedema at 100 mg/kg, po administered 30 mins before carrageenan challenge measured after 60 to 180 mins; format: functional, organism-based; parameters: dose 100 mg/kg
How it was run: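 Rats randomly assigned, 100 mg/kg orally as suspension in 1% carboxymethyl cellulose, 30 min before carrageenan injected into right hind paw. Paw thickness measured with vernier callipers at 60, 120 and 180 min. Diclofenac reference; mean ± SEM, n = 6, vs vehicle control.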

[2] = system: Mus musculus; experiment: Analgesic activity Wistar albino mouse assessed as tail withdrawal latency time at 100 mg/kg, po administered by intragastric tube after 60 mins (reference value: 1.363 +/- 0.1297 sec); format: functional
[3] = system: Mus musculus; experiment: Analgesic activity Wistar albino mouse assessed as tail withdrawal latency time at 100 mg/kg, po administered by intragastric tube after 120 mins (reference value: 1.363 +/- 0.1297 sec); format: functional
[4] = system: Mus musculus; experiment: Analgesic activity Wistar albino mouse assessed as tail withdrawal latency time at 100 mg/kg, po administered by intragastric tube after 180 mins (reference value: 1.363 +/- 0.1297 sec); format: functional
[5] = system: Staphylococcus aureus; experiment: Antibacterial activity against Staphylococcus aureus ATTC 25923 after 16 to 18 hrs by serial dilution method; format: functional
How it was run: (§1)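 Serial drug dilutions in Mueller-Hinton broth adjusted to pH 5.0 with phosphate buffer, inoculated with standardized bacterial suspension, incubated 16–18 h at 37 °C; MIC taken as lowest concentration without conspicuous growth.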

[6] = system: Staphylococcus aureus; experiment: Antibacterial activity against Staphylococcus aureus ATTC 25923 at MIC after 3 to 4 days by disc diffusion method; format: functional
How it was run: (§2)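 Agar well diffusion: seeded agar plates dried 1 h at 37 °C, wells punched and filled with test compound at MIC level in DMSO; DMSO solvent control. Plates in triplicate, kept at 37 °C for 3–4 days; zone of inhibition read.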

[7] = system: Escherichia coli; experiment: Antibacterial activity against Escherichia coli ATTC 25922 after 16 to 18 hrs by serial dilution method; format: functional; how it was run: as §1
[8] = system: Escherichia coli; experiment: Antibacterial activity against Escherichia coli ATTC 25922 at MIC after 3 to 4 days by disc diffusion method; format: functional; how it was run: as §2
[9] = system: Pseudomonas aeruginosa; experiment: Antibacterial activity against Pseudomonas aeruginosa ATTC 27853 after 16 to 18 hrs by serial dilution method; format: functional; how it was run: as §1
[10] = system: Pseudomonas aeruginosa; experiment: Antibacterial activity against Pseudomonas aeruginosa ATTC 27853 at MIC after 3 to 4 days by disc diffusion method; format: functional; how it was run: as §2
[11] = system: Klebsiella pneumoniae; experiment: Antibacterial activity against recultured Klebsiella pneumoniae after 16 to 18 hrs by serial dilution method; format: functional; how it was run: as §1
[12] = system: Klebsiella pneumoniae; experiment: Antibacterial activity against recultured Klebsiella pneumoniae at MIC after 3 to 4 days by disc diffusion method; format: functional; how it was run: as §2
[13] = system: Talaromyces marneffei; experiment: Antifungal activity against recultured Penicillium marneffei by serial plate dilution method; format: functional
[14] = system: Talaromyces marneffei; experiment: Antifungal activity against recultured Penicillium marneffei at MIC after 3 to 4 days; format: functional
[15] = system: Trichophyton mentagrophytes; experiment: Antifungal activity against recultured Trichophyton mentagrophytes by serial plate dilution method; format: functional
[16] = system: Trichophyton mentagrophytes; experiment: Antifungal activity against recultured Trichophyton mentagrophytes at MIC after 3 to 4 days; format: functional
[17] = system: Aspergillus flavus; experiment: Antifungal activity against Aspergillus flavus NCIM 524 by serial plate dilution method; format: functional
[18] = system: Aspergillus flavus; experiment: Antifungal activity against Aspergillus flavus NCIM 524 at MIC after 3 to 4 days; format: functional
[19] = system: Aspergillus fumigatus; experiment: Antifungal activity against Aspergillus fumigatus NCIM 902 by serial plate dilution method; format: functional
[20] = system: Aspergillus fumigatus; experiment: Antifungal activity against Aspergillus fumigatus NCIM 902 at MIC after 3 to 4 days; format: functional

| SMILES | Activity [1] | Time [2] [s] | Time [3] [s] | Time [4] [s] | MIC [5] [µM] | diameter of the inhibition zone (DIZ) [6] [mm] | MIC [7] [µM] | diameter of the inhibition zone (DIZ) [8] [mm] | MIC [9] [µM] | diameter of the inhibition zone (DIZ) [10] [mm] | MIC [11] [µM] | diameter of the inhibition zone (DIZ) [12] [mm] | MIC [13] [µM] | diameter of the inhibition zone (DIZ) [14] [mm] | MIC [15] [µM] | diameter of the inhibition zone (DIZ) [16] [mm] | MIC [17] [µM] | diameter of the inhibition zone (DIZ) [18] [mm] | MIC [19] [µM] | diameter of the inhibition zone (DIZ) [20] [mm] |
| --- | --- | --- | --- | --- | --- | --- | --- | --- | --- | --- | --- | --- | --- | --- | --- | --- | --- | --- | --- | --- |
| COc1ccc(Br)c(-c2nnc3sc(-c4ccc(C)cc4O)nn23)c1 | Active | 2.388 | 3.321 | 3.121 | 29.9 (≈ 12.5 µg/mL) | 11 | 15 (≈ 6.25 µg/mL) | 16 | 15 (≈ 6.25 µg/mL) | 16 | 15 (≈ 6.25 µg/mL) | 16 | 29.9 (≈ 12.5 µg/mL) | 11 | 15 (≈ 6.25 µg/mL) | 16 | 15 (≈ 6.25 µg/mL) | 16 | 15 (≈ 6.25 µg/mL) | 16 |
| COc1ccc(Br)c(-c2nnc3sc(-c4ccc(C)cc4)nn23)c1 | Active | 2.384 | 2.681 | 2.47 | 15.8 (≈ 6.32 µg/mL) | 16 | 15.8 (≈ 6.32 µg/mL) | 16 | 31.1 (≈ 12.5 µg/mL) | 11 | 15.8 (≈ 6.32 µg/mL) | 16 | 31.1 (≈ 12.5 µg/mL) | 11 | 15.8 (≈ 6.32 µg/mL) | 16 | 31.1 (≈ 12.5 µg/mL) | 11 | 31.1 (≈ 12.5 µg/mL) | 11 |
| COc1ccc(Br)c(-c2nnc3n2NC(c2ccc(-c4ccccc4)cc2)S3)c1 (centres undefined) |  | 2.102 | 2.067 | 2.455 | 26.9 (≈ 12.5 µg/mL) | 11 | 26.9 (≈ 12.5 µg/mL) | 11 | 26.9 (≈ 12.5 µg/mL) | 11 | 13.4 (≈ 6.25 µg/mL) | 16 | 26.9 (≈ 12.5 µg/mL) | 11 | 26.9 (≈ 12.5 µg/mL) | 11 | 13.4 (≈ 6.25 µg/mL) | 16 | 26.9 (≈ 12.5 µg/mL) | 11 |
| CCC(C)n1ncn(-c2ccc(N3CCN(c4ccc(OCC5COC(Cn6cncn6)(c6ccc(Cl)cc6Cl)O5)cc4)CC3)cc2)c1=O (centres undefined) [ITRACONAZOLE] |  |  |  |  |  |  |  |  |  |  |  |  | 2.21 (≈ 1.56 µg/mL) | 22 | 8.86 (≈ 6.25 µg/mL) | 30 | 8.86 (≈ 6.25 µg/mL) | 25 | 8.86 (≈ 6.25 µg/mL) | 23 |
| CC1(C)S[C@@H]2[C@H](NC(=O)[C@H](N)c3ccccc3)C(=O)N2[C@H]1C(=O)O [AMPICILLIN] |  |  |  |  | 4.46 (≈ 1.56 µg/mL) | 22 | 17.9 (≈ 6.25 µg/mL) | 30 | 17.9 (≈ 6.25 µg/mL) | 25 | 17.9 (≈ 6.25 µg/mL) | 23 |  |  |  |  |  |  |  |  |
| COc1ccc(Br)c(-c2nnc3n2NC(c2ccccc2)S3)c1 (centres undefined) |  | 3.181 | 3.46 | 3.391 | 32.1 (≈ 12.5 µg/mL) | 11 | 16.1 (≈ 6.25 µg/mL) | 16 | 32.1 (≈ 12.5 µg/mL) | 11 | 32.1 (≈ 12.5 µg/mL) | 11 | 6.25 (≈ 2.43 µg/mL) | 16 | 12.5 (≈ 4.87 µg/mL) | 11 | 12.5 (≈ 4.87 µg/mL) | 11 | 6.25 (≈ 2.43 µg/mL) | 16 |
| COc1ccc(Br)c(-c2nnc3sc(-c4ccccc4)nn23)c1 |  | 1.963 | 2.125 | 2.5 | 32.3 (≈ 12.5 µg/mL) | 11 | 32.3 (≈ 12.5 µg/mL) | 11 | 32.3 (≈ 12.5 µg/mL) | 11 | 32.3 (≈ 12.5 µg/mL) | 11 | 16.1 (≈ 6.25 µg/mL) | 16 | 32.3 (≈ 12.5 µg/mL) | 11 | 32.3 (≈ 12.5 µg/mL) | 11 | 32.3 (≈ 12.5 µg/mL) | 11 |
| COc1ccc(Br)c(-c2nnc3sc(-c4cc(C)cc(C)c4)nn23)c1 |  | 2.175 | 2.075 | 2.238 | 30.1 (≈ 12.5 µg/mL) | 11 | 15.1 (≈ 6.25 µg/mL) | 16 | 15.1 (≈ 6.25 µg/mL) | 16 | 15.1 (≈ 6.25 µg/mL) | 16 | 30.1 (≈ 12.5 µg/mL) | 11 | 15.1 (≈ 6.25 µg/mL) | 16 | 15.1 (≈ 6.25 µg/mL) | 16 | 15.1 (≈ 6.25 µg/mL) | 16 |
| CC(C)=CCN1CC[C@]2(C)c3cc(O)ccc3C[C@H]1[C@H]2C [(+)-PENTAZOCINE] |  | 7.075 | 6.863 | 7.025 |  |  |  |  |  |  |  |  |  |  |  |  |  |  |  |  |
| COc1ccc(Br)c(-c2nnc3sc(-c4ccc(I)cc4I)nn23)c1 |  | 2.038 | 2.088 | 2.225 | 19.6 (≈ 12.5 µg/mL) | 11 | 19.6 (≈ 12.5 µg/mL) | 11 | 19.6 (≈ 12.5 µg/mL) | 11 | 19.6 (≈ 12.5 µg/mL) | 11 | 19.6 (≈ 12.5 µg/mL) | 11 | 19.6 (≈ 12.5 µg/mL) | 11 | 19.6 (≈ 12.5 µg/mL) | 11 | 19.6 (≈ 12.5 µg/mL) | 11 |
